Shown are actives, neighbours in structure and some others; about 1.5% of the full set was active somewhere.
GalR3 antag – GalR3 antagonists in HEK293 cells, primary screen, cell-based, fluorescence readout; HEK293 GalR3-CNG cAMP membrane potential fluorescence; galR3 body fused to GalR1 C-terminus; inhibition, % at 3 µM; 360,000 compounds, 0.44% hits;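 active means inhibition above the screen-wide average plus 3 SD, cut at about 13% in these data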;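 further: forskolin and galanin both at EC90 stimulate the cells; cAMP rise reported by CNG channel membrane potential dye signal; 0% = forskolin plus galanin with DMSO and 100% = forskolin alone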
NR2E3 ag-1 – inhibitors of NR2E3-RetCOR corepressor binding, primary screen, NR2E3 agonist project, biochemical, TR-FRET, GST-NR2E3, biotin-RetCOR; 320,000 compounds, 0.12% hits; 1536-well; inhibition of corepressor binding, % at 4.78 µM;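 active means percent inhibition above the cutoff of mean plus 3 SD of all tested compounds, set per screening campaign, cut at about 20% in these data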;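 further: 0% = DMSO wells and 100% = biotin wells as full block of FRET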
Target sequence (Q9Y5X4 whole entry, looked up): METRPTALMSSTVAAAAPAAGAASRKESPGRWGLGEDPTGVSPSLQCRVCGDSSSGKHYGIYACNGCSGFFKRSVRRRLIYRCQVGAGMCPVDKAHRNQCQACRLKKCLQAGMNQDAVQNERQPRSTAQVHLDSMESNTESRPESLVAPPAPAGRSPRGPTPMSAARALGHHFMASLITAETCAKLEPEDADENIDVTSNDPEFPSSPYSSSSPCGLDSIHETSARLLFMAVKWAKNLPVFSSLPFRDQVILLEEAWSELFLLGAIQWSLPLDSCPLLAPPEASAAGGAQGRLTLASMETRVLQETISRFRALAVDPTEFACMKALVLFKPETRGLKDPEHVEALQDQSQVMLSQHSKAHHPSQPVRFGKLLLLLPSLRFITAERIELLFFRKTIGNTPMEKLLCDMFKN
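System: GST-tagged NR2E3 plus biotinylated RetCOR corepressor; Buffer or medium: pH 7.5 Tris-based buffer; Probe or stimulus: RetCOR corepressor, biotinylated, 7 nM; Doses: compound at 4.8 µM, single dose; Schedule: 5 h incubation at 4 °C; Technique: time-resolved FRET; Evaluation: percent inhibition of TR-FRET ratio; Replication: one well per compound, singlicate testing.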
GASC-1 inh – inhibitors of GASC-1 histone demethylase, primary screen, biochemical, fluorescence, DELFIA europium. GST-JMJD2C(1-420) H3K9me3 demethylation. 330,000 compounds, 0.069% hits. Lysine-specific demethylase 4C (Homo sapiens), Q9H3R0. inhibition, % at 2.35 µM;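 active means more than half of a compound's replicate wells show inhibition beyond 50%, single wells judged on their own value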;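 further: signal counts dimethyl H3K9 product captured on neutravidin plate; 0% = median of DMSO wells and 100% = 0.3 times that DMSO median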
NR2E3 ag-2 – NR2E3 agonists in two-hybrid cells, primary screen, cell-based, luminescence, CHO-S, Gal4-NCOR/VP16-NR2E3 | Photoreceptor-specific nuclear receptor (Homo sapiens), Q9Y5X4 | luciferase | inhibition of corepressor binding, % at 3.98 µM | 360,000 compounds, 0.35% hits | AID 602229, 2012;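 active means inhibition above the mean of all tested compounds plus 3 SD, cut at about 70% in these data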;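 further: 0% = DMSO with NR2E3 transfected cells and 100% = cells lacking NR2E3 construct; higher means lower luciferase signal from less NR2E3 corepressor binding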
697 NFkB inh – inhibitors of PMA/ionomycin-induced NF-kB reporter, 697 cells, primary screen, B-cell NF-kB inhibitor project, cell-based, luminescence, uHTS | AID 435022, 2010 | 697 B-cell NF-kB luciferase reporter, 16 h | 330,000 compounds, 0.33% hits | inhibition, % at 4 µM; in the data active means inhibition above about 35%
Jurkat NFkB inh – inhibitors of induced NF-kB luciferase reporter, primary screen, TCR NF-kB activation inhibitor project, cell-based, luminescence, uHTS. Jurkat, PMA/ionomycin-induced NF-kB luciferase reporter. inhibition, % at 4 µM. 330,000 compounds, 0.53% hits; in the data active means inhibition above about 50%
NR2E3 ag conf – NR2E3 agonist confirmation in cells, cell-based, luminescence, CHO-S two-hybrid; 2,300 compounds, 51% hits; inhibition, % at 3.98 µM; CHO-S mammalian two-hybrid NR2E3-NCOR, luciferase luminescence; AID 624378, 2012; shares compounds with NR2E3 ag-2;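 active means average inhibition above a cutoff equal to the mean inhibition of all tested compounds plus one SD, cut at about 70% in these data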;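 further: 0% = DMSO in NR2E3 cells and 100% = DMSO in cells lacking NR2E3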
VP16 counter – GAL4-VP16 reporter modulators, confirmation, counter-screen for NR2E3 agonist project, cell-based, luminescence, CHO-S, high throughput; shares compounds with NR2E3 ag-2; CHO-S GAL4-VP16 luciferase reporter; inhibition, % at 3.98 µM; 2,300 compounds, 29% hits; AID 624379, 2012;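 active means mean inhibition above a cutoff equal to the average over all tested compounds plus one standard deviation, cut at about 70% in these data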;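 further: luciferase from a UAS reporter driven by GAL4-VP16 transactivation; 0% = DMSO with VP16-transfected cells and 100% = DMSO with cells lacking VP16; higher means less reporter light so more repression of VP16 activity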
GalR3 conf – GalR3 antagonist hit confirmation, cell-based, fluorescence, triplicate; AID 652245, 2013; inhibition, % at 3 µM; HEK293 GalR3 CNG cAMP biosensor, membrane potential fluorescence; galR3 fused to GalR1 carboxy tail; challenged with forskolin and galanin at EC90; shares compounds with GalR3 antag; 1,600 compounds, 59% hits;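 active means inhibition above the primary screen's cutoff, the mean inhibition of all screened compounds plus 3 SD, cut at about 13% in these data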;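 further: 0% = forskolin plus galanin and 100% = forskolin alone with DMSO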
HEK-CNG parental – nonspecific cAMP agonists in parental HEK-CNG cells, counter-screen for GalR3 antagonist project, cell-based, fluorescence, high throughput | activation, % at 3 µM | 1,600 compounds, 10% hits | HEK293-CNG parental cells, cAMP membrane potential fluorescence; normalised: DMSO wells 0%, forskolin wells 100% | shares compounds with GalR3 antag | AID 652268, 2013; in the data active means activation above about 1.3%
Starred values were filed as active, the others as inactive; . = no result shown.

SMILES	GalR3 antag	NR2E3 ag-1	GASC-1 inh	NR2E3 ag-2	697 NFkB inh	Jurkat NFkB inh	NR2E3 ag conf	VP16 counter	GalR3 conf	HEK-CNG parental
Cc1ccc(NC(=S)N=Nc2c(O)[nH]c3ccccc23)cc1	-4	3	-6	62	-11	-28	25	6	.	.
O=C(O)CN(CC(=O)O)CC(=O)O	.	.	.	-9	.	.	.	.	.	.
Cc1sc(NC(=O)/C=C/c2ccc3c(c2)OCO3)nc1-c1ccccc1	-6	5	-2	57	6	40	85*	31	.	.
Cc1ccccc1N=Nc1c(C)[nH]n(C(N)=S)c1=O	-3	-5	-1	58	-53	-18	0	-7	.	.
Cc1ccc(C2(C)NC(=O)N(CC(=O)NC3CCCCC3)C2=O)cc1 (configuration not stated)	-1	.	.	-1	15	-8	.	.	.	.
NC(=O)c1ccc(C(=O)N/N=C/c2cccc(Oc3ccccc3)c2)cc1	1	.	-2	-24	-9	-1	.	.	.	.
C=CCSc1nnc(-c2cc3c(s2)-c2ccccc2CC3)o1	3	0	-7	-131	-9	-40	.	.	.	.
NC(=O)c1c(-c2ccc(Cl)cc2Cl)csc1NC(=O)Cc1ccccc1	95*	-3	7	56	.	.	64	62	113*	-1
CC(=O)c1c(C)[nH]c(C(=O)OCCCCN2C(=O)c3ccccc3C2=O)c1C	20*	0	0	89*	18	16	96*	88*	60*	0
CCN(CC)c1ccc(C(=C2C=CC(=[N+](CC)CC)C=C2)c2ccc(N(CC)CC)cc2)cc1	32*	.	.	101*	.	.	99*	92*	36*	-4
CC(O)CC(C(=O)NNc1ccccc1)C(=O)NNc1ccccc1 (configuration not stated)	1	5	-6	63	-4	-14	41	10	.	.
Cc1ccc(OCCCCn2cnc3ccccc32)c(C)c1	1	-1	3	72*	-45	10	89*	60	.	.
NC(=O)c1ccccc1OCC(=O)N1CCC(Cc2ccccc2)CC1	21*	2	12	77*	-20	33	92*	74*	15*	0
CNc1nc(-c2ccccc2)cc(C)c1S(C)(=O)=O	-3	-1	10	-25	1	-13	.	.	.	.
CCCCOc1ncnc2c1[nH]c1ccc(F)cc12	29*	-2	-16	75*	-8	30	97*	73*	46*	0
COCCn1c(C)cc(C(=O)CSc2nnnn2C2CCCC2)c1C	0	1	-6	56	-123	-61	22	-54	.	.

Source: PubChem
